From ChEMBL document CHEMBL2396584, “Semisynthesis, cytotoxicity, antiviral activity, and drug interaction liability of 7-O-methylated analogues of flavonolignans from milk thistle” (Bioorg Med Chem, 2013) come the findings set out here.

Data set [1] can be described thus: Inhibition of UGT in human liver microsomes using 4-methylumbelliferone as substrate after 10 mins by fluorescence analysis. It counts as ADME, Microsome. The gist of the method:
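Pooled human liver microsomes (0.4 mg/mL) were incubated with 4-MU (100 μM), compound at 10 or 100 μM, 0.05% BSA, and 0.1 M Tris–HCl pH 7.5 with 5 mM MgCl2. The reaction was started with UDPGA (4 mM), and 4-MU depletion was followed by fluorescence over 10 min. Vehicle was 0.2% MeOH and diclofenac (400 μM) was the positive control. Data are means ± SD of triplicate incubations.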

For data set [2], the system named is Hepatitis C virus. Nature of the data set: Antiviral activity against HCV JFH-1 infected in human Huh7.5.1 cells assessed as viral core protein expression at 0.8 to 8 uM after 72 hrs by Western blot analysis. The class given is functional, organism-based. The conditions noted are these: Hepacivirus hominis, Huh-7.
The nature of data set [3]: Cytotoxicity against human Huh7.5.1 cells after 72 hrs. The class given is functional, cell-based. Conditions: Huh-7, 72 h. The gist of the method: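 Huh7.5.1 hepatoma cells were seeded at 10,000 per well and incubated overnight. They were then exposed to nine concentrations from 0 to 62.5 μM. Viability was read after 72 h with an ATPlite assay. Each point was run in three replicates, and IC50 was derived by linear regression.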

The subject of data set [4] is Hepatitis C virus. Nature of the data set: Antiviral activity against HCV JFH-1 infected in human Huh7.5.1 cells assessed as viral core protein expression at 1.6 to 16.1 uM after 72 hrs by Western blot analysis. It counts as functional, organism-based. Conditions: Hepacivirus hominis, Huh-7.
Data set [5] relates to Hepatitis C virus. Nature of the data set: Antiviral activity against HCV JFH-1 infected in human Huh7.5.1 cells assessed as viral core protein expression at 6 to 60.3 uM after 72 hrs by Western blot analysis. It counts as functional, organism-based. The conditions noted are these: Hepacivirus hominis, Huh-7.
Data set [6] relates to Hepatitis C virus. Briefly: Antiviral activity against HCV JFH-1 infected in human Huh7.5.1 cells assessed as viral core protein expression at 12.4 to 124.2 uM after 72 hrs by Western blot analysis. It counts as functional, organism-based. Conditions: Hepacivirus hominis, Huh-7.
Data set [7] concerns Hepatitis C virus. Nature of the data set: Antiviral activity against HCV JFH-1 infected in human Huh7.5.1 cells assessed as viral core protein expression at 6.2 to 62.1 uM after 72 hrs by Western blot analysis. It counts as functional, organism-based. The conditions noted are these: Hepacivirus hominis, Huh-7.
The target in data set [8] is Cytochrome P450 2C9 (Homo sapiens, UniProt P11712). Nature of the data set: Inhibition of CYP2C9 in human liver microsomes using (S)-warfarin as substrate after 30 mins. The conditions noted are these: 0.5 h. It counts as ADME, Microsome.

Calls of active or inactive are those of the source. No cut-off for these calls is given here.

Cytochrome P450 2C9, sequence (P11712 whole entry): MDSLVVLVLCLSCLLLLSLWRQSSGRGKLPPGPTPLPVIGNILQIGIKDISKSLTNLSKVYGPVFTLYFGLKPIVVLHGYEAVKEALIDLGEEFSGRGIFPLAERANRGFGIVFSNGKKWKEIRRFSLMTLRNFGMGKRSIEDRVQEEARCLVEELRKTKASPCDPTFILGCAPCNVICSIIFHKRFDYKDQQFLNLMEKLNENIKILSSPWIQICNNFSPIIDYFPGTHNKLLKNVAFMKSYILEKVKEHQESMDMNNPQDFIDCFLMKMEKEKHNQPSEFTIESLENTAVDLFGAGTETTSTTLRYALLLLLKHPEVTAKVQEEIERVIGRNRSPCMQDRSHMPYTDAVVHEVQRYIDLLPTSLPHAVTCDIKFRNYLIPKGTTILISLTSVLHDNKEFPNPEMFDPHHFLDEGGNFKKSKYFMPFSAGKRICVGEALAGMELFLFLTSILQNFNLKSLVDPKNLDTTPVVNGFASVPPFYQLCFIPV

For `COc1cc(O)c2c(c1)O[C@H](c1ccc3c(c1)O[C@@H](c1ccc(O)c(OC)c1)[C@H](CO)O3)[C@@H](O)C2=O`, the “inhibition (INH)” value in data set [1] is listed as “Active”. Also, in data set [2], the result was Active. Besides, the IC50 in data set [3] amounted to 12.7 µM.
On to `COc1cc(O)c2c(c1)O[C@H](c1ccc3c(c1)O[C@H](CO)[C@@H](c1ccc(O)c(OC)c1)O3)[C@@H](O)C2=O`, for which, in data set [2], the outcome was Active. In addition, the IC50 in data set [3] was found to be 13.2 µM.
As to `COc1cc(O)c2c(c1)O[C@H](c1ccc3c(c1)O[C@@H](CO)[C@H](c1ccc(O)c(OC)c1)O3)[C@@H](O)C2=O`, in data set [4], the outcome was Active. In data set [3], the IC50 was determined as 18 µM.
For `COc1cc(O)c2c(c1)O[C@H](c1cc(O)c3c(c1)[C@@H](CO)[C@H](c1ccc(O)c(OC)c1)O3)[C@@H](O)C2=O`, the result in data set [5] was Active. This compound displayed an IC50 in data set [3] of 66.4 µM.
In the case of `COc1cc(O)c2c(c1)O[C@H](c1ccc(O)c3c1[C@@H](CO)[C@H](c1ccc(O)c(OC)c1)O3)[C@@H](O)C2=O`, the outcome in data set [6] was Active. The compound further showed a 50% inhibitory concentration (IC50) in data set [3] of 27.6 µM.
For the compound `COc1cc(O)c2c(c1)O[C@H](C1=C[C@H]3C(=O)[C@]4(O)OC[C@H]([C@H]3c3ccc(O)c(OC)c3)[C@H]14)[C@@H](O)C2=O`, the “inhibition (INH)” value in data set [1] is “Active”. Further, in data set [2], the outcome was Active. The compound further showed an IC50 in data set [3] of 9.4 µM.
As for `COc1cc(O)c2c(c1)O[C@H](c1ccc3c(c1)O[C@H](c1ccc(O)c(OC)c1)[C@@H](CO)O3)[C@@H](O)C2=O`, the “inhibition (INH)” value in data set [1] was “Active”. Further, the result in data set [2] was Active. The compound further returned an IC50 in data set [3] of 9.5 µM.
Turning to `O=C(O)Cc1ccccc1Nc1c(Cl)cccc1Cl` [DICLOFENAC], the “inhibition (INH)” value in data set [1] was 56%.
For the compound `COc1cc([C@H]2Oc3ccc([C@H]4Oc5cc(O)cc(O)c5C(=O)[C@@H]4O)cc3O[C@@H]2CO)ccc1O` [ISOSILYBIN A], the outcome in data set [7] was Active. Besides, the “inhibition (INH)” value in data set [8] is recorded as “Not Active”. Moreover, in data set [3], the IC50 worked out at 80 µM.
Turning to `COc1cc([C@@H]2Oc3ccc([C@H]4Oc5cc(O)cc(O)c5C(=O)[C@@H]4O)cc3O[C@H]2CO)ccc1O` [ISOSILYBIN B], in data set [4], the outcome was Active. This compound also registered an IC50 in data set [3] of 27 µM.
For the compound `COc1cc([C@@H]2Oc3c(O)ccc([C@H]4Oc5cc(O)cc(O)c5C(=O)[C@@H]4O)c3[C@H]2CO)ccc1O` [ISOSILYCHRISTIN], the result in data set [6] was inactive. This compound had an IC50 in data set [3] above 130 µM.
The compound `Oc1ccc(/C=C/c2cc(O)cc(O)c2)cc1` [RESVERATROL] registered an IC50 in data set [3] of 10.6 µM.
With `COc1cc(C2Oc3c(O)cc([C@H]4Oc5cc(O)cc(O)c5C(=O)[C@@H]4O)cc3C2CO)ccc1O` (some centres not stated) [SILICRISTIN], in data set [6], the outcome was inactive. For the same compound, in data set [3], the half-inhibitory concentration (IC50) was above 130 µM.
As to `COc1cc([C@@H]2[C@H]3CO[C@@]4(O)C(=O)[C@@H]2C=C([C@H]2Oc5cc(O)cc(O)c5C(=O)[C@@H]2O)[C@@H]34)ccc1O` [SILIDIANIN], the result in data set [6] was inactive. Besides, in data set [1], the “inhibition (INH)” value is “Active”. In data set [3], this compound registered an IC50 above 130 µM.
For `COc1cc([C@H]2Oc3cc([C@H]4Oc5cc(O)cc(O)c5C(=O)[C@@H]4O)ccc3O[C@@H]2CO)ccc1O` [SILYBIN A], the outcome in data set [7] was Active. In data set [1], the “inhibition (INH)” value is listed as “Active”. Further, the IC50 in data set [3] was 80 µM.
As to `COc1cc([C@@H]2Oc3cc([C@H]4Oc5cc(O)cc(O)c5C(=O)[C@@H]4O)ccc3O[C@H]2CO)ccc1O` [SILYBIN B], the result in data set [7] was Active. The “inhibition (INH)” value in data set [1] is listed as “Active”. Half-maximal inhibition in data set [3] (IC50) was put at 68.7 µM.
